ChEMBL document CHEMBL3992509, “Discovery of a Highly Potent, Selective, and Metabolically Stable Inhibitor of Receptor-Interacting Protein 1 (RIP1) for the Treatment of Systemic Inflammatory Response Syndrome” (J Med Chem, 2017)
Active and inactive are the calls of the source. No cut-off for these calls is given here.

Experiments:
[1] = target: Cytochrome P450 2C19 (Homo sapiens, UniProt P33261); assay: Inhibition of CYP2C19 (unknown origin); format: ADME
[2] = tested on: Mus musculus; assay: (§1) Protection against TNFalpha-induced kidney damage in C57BL/6J mouse at 0.3 to 3 mg/kg, ip pretreated for 17 mins followed by TNFalpha injection and subsequent compound treatment once in every 12 hrs measured 24 hrs post TNFalpha injection by hematoxylin and eosin staining based assay; format: functional, organism-based
How it was run: (§2)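 Mice given mTNFα IV; compound 0.3, 1, 3 mg/kg IP 17 min before and every 12 h. Killed 24 h post-TNFα. Organs fixed 24 h in 10% neutral buffered formalin, paraffin-embedded, 5-μm sections, H&E stained; ×200, at least three mice each.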

[3] = tested on: Mus musculus; assay: Protection against TNFalpha-induced mortality in C57BL/6J mouse assessed as survival rate at 3 mg/kg, ip pretreated for 17 mins followed by TNFalpha injection and subsequent compound treatment once in every 12 hrs measured every 30 mins up to 60 hrs post TNFalpha injection during compound dosing (reference value: 50%); format: functional
[4] = target: Indoleamine 2,3-dioxygenase 1 (Homo sapiens, UniProt P14902); assay: Inhibition of recombinant human IDO expressed in Escherichia coli assessed as reduction in kynurenine production at 200 uM using L-tryptophan as substrate after 3 hrs by methylene blue dye based assay
How it was run: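 Reaction mix: 50 mM MES pH 6.5, 20 mM ascorbate, 2250 U/mL catalase, 10 μM methylene blue, 200 μM L-Trp, 100 nM recombinant IDO, 200 μM compound or DMSO. Incubated 37 °C for 3 h; kynurenine colour read at 321 nm.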

[5] = tested on: Mus musculus; assay: Protection against TNFalpha-induced mortality in C57BL/6J mouse assessed as survival rate at 6 mg/kg, ip administered as single dose 17 mins before TNFalpha injection measured every 30 mins up to 60 hrs post TNFalpha injection (reference value: 50%); format: functional
[6] = tested on: Mus musculus; assay: as §1, with “spleen” for “kidney”, “mouse assessed as reduction in macrophages infiltration” for “mouse”; format: functional, organism-based; how it was run: as §2
[7] = target: T1, Receptor-interacting serine/threonine-protein kinase 1 (Homo sapiens, UniProt Q13546); assay: Inhibition of RIP1 (unknown origin) using MBP as substrate preincubated for 15 mins followed by MBP/ATP mixture addition measured after 90 mins by ADP-Glo kinase assay
T1 sequence (Q13546 whole entry): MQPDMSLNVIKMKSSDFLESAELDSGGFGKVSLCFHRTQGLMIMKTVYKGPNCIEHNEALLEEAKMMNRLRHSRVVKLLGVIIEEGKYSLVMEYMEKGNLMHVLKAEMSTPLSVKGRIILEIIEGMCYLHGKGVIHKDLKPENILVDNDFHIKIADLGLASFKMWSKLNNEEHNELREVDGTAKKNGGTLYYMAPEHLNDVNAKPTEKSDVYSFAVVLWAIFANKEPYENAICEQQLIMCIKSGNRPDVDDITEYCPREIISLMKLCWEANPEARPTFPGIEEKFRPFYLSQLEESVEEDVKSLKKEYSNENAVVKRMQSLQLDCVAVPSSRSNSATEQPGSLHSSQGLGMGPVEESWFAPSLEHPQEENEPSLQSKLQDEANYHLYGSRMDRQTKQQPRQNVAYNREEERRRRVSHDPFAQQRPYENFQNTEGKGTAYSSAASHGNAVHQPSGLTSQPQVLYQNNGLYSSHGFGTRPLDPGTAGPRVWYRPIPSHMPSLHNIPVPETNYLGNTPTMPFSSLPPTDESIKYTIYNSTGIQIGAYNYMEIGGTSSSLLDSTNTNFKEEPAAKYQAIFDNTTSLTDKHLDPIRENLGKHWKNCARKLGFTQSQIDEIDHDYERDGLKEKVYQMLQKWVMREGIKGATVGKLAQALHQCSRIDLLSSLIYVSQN
How it was run: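 Recombinant RIP1 pre-incubated 15 min with compound or DMSO in 25 mM HEPES pH 7.2, 20 mM MgCl2, 12.5 mM MnCl2, 5 mM EGTA, 2 mM EDTA, 12.5 mM β-glycerol phosphate, 2 mM DTT. Reaction started with ATP (50 μM final) and MBP (20 μM final), run 90 min at room temperature. ADP-Glo luminescence read-out.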

[8] = target: Receptor-interacting serine/threonine-protein kinase 3 (Homo sapiens) (UniProt Q9Y572); assay: Inhibition of TNFalpha/z-VAD-FMK-induced RIP3 phosphorylation at Ser-227 residue in human HT-29 cells by Western blot method; format: cell-based
[9] = tested on: Mus musculus; assay: as §1, with “thymus” for “kidney”, “mouse assessed as reduction in macrophages infiltration” for “mouse”; format: functional, organism-based; how it was run: as §2
[10] = target: Cytochrome P450 2D6 (Homo sapiens, UniProt P10635); assay: Inhibition of CYP2D6 (unknown origin); format: ADME
[11] = target: Receptor-interacting serine/threonine-protein kinase 3 (Homo sapiens) (UniProt Q9Y572); assay: Inhibition of full length recombinant human N-terminal GST-tagged RIP3 expressed in baculovirus infected sf9 cells at 10 uM using MBP as substrate preincubated for 15 mins followed by MBP/ATP mixture addition measured after 90 mins by ADP-Glo kinase assay
[12] = Half life in C57BL/6J mouse at 2 mg/kg, iv by LC-MS/MS analysis; format: ADME, organism-based; details: in vivo
How it was run: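 C57BL/6 mice (n = 3) dosed IV, IP or PO; blood sampled by eye puncture at various time points; plasma levels by LC-MS/MS; parameters from individual animal data by non-compartmental analysis.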

[13] = tested on: Mus musculus; assay: Protection against TNFalpha-induced multiorgan damage in C57BL/6J mouse assessed as serum amylase level at 0.3 to 3 mg/kg, ip pretreated for 17 mins followed by TNFalpha injection and subsequent compound treatment once in every 12 hrs measured 24 hrs post TNFalpha injection; format: functional, organism-based
How it was run: (§3)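 C57BL/6 mice given 4 μg mTNFα (~0.18 mg/kg) IV. Compound 0.3, 1, 3 mg/kg IP 17 min before and then every 12 h; vehicle controls. Blood taken 12 h and 24 h after TNFα. Assays: IL-6 and IL-1β; serum LDH, CK, AST, creatinine, BUN, amylase.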

[14] = tested on: Mus musculus; assay: Protection against TNFalpha-induced multiorgan damage in C57BL/6J mouse assessed as serum AST level at 0.3 to 3 mg/kg, ip pretreated for 17 mins followed by TNFalpha injection and subsequent compound treatment once in every 12 hrs measured 24 hrs post TNFalpha injection; format: functional, organism-based; how it was run: as §3
[15] = tested on: Mus musculus; assay: Protection against TNFalpha-induced myocardium damage in C57BL/6J mouse at 0.3 to 3 mg/kg, ip pretreated for 17 mins followed by TNFalpha injection and subsequent compound treatment once in every 12 hrs measured 24 hrs post TNFalpha injection by hematoxylin and eosin staining based assay; format: functional, organism-based; how it was run: as §2
[16] = Efflux ratio of apparent permeability in MDCK cells harboring MDR1; format: ADME, cell-based, Canis lupus familiaris; details: dog
[17] = tested on: Brain; assay: Drug uptake in C57BL/6J mouse brain at 20 mg/kg, iv after 2 hrs by LC-MS/MS analysis; format: ADME, organism-based; details: in vivo
[18] = target: Cytochrome P450 2C9 (Homo sapiens, UniProt P11712); assay: Inhibition of CYP2C9 (unknown origin); format: ADME
Cytochrome P450 2C9, sequence (P11712 whole entry): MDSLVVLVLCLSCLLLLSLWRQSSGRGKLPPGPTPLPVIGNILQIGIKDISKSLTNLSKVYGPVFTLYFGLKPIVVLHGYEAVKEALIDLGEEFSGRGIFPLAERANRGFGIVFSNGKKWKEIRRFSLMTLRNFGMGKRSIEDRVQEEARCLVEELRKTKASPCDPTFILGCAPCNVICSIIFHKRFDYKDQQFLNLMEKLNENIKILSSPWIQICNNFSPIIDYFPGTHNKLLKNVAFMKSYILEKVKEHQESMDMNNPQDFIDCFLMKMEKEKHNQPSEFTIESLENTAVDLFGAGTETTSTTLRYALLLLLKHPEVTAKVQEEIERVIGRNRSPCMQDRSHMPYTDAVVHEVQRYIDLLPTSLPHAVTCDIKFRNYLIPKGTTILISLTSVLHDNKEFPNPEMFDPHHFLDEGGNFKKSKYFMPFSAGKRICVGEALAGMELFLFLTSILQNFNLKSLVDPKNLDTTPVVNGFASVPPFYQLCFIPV

Receptor-interacting serine/threonine-protein kinase 3 (Homo sapiens), sequence (Q9Y572 whole entry, looked up): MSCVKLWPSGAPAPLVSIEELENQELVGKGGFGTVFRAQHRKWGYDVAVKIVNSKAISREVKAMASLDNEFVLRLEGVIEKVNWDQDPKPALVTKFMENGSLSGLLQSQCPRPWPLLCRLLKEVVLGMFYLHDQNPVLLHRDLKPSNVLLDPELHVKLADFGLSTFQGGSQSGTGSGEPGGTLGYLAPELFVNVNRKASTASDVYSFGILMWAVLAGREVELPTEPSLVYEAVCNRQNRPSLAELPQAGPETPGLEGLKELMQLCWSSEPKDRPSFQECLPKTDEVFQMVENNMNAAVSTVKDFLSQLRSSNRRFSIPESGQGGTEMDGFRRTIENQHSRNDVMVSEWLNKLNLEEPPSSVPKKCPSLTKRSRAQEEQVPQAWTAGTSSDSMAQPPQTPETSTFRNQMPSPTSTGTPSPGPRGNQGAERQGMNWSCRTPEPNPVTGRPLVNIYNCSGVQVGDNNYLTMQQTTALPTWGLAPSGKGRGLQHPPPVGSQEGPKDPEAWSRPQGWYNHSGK
Indoleamine 2,3-dioxygenase 1, sequence (P14902 whole entry): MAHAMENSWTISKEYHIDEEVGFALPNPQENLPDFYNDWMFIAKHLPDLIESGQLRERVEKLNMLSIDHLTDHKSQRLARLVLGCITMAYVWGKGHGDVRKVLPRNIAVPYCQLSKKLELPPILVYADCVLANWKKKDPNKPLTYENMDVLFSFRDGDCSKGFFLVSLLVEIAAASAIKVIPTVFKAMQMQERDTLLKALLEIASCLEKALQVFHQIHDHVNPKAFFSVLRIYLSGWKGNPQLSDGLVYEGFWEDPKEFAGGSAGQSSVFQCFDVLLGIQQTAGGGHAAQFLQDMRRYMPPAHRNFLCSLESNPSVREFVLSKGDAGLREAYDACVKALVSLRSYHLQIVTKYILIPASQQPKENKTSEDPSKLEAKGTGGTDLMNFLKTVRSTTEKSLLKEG
Cytochrome P450 2C19, sequence (P33261 whole entry): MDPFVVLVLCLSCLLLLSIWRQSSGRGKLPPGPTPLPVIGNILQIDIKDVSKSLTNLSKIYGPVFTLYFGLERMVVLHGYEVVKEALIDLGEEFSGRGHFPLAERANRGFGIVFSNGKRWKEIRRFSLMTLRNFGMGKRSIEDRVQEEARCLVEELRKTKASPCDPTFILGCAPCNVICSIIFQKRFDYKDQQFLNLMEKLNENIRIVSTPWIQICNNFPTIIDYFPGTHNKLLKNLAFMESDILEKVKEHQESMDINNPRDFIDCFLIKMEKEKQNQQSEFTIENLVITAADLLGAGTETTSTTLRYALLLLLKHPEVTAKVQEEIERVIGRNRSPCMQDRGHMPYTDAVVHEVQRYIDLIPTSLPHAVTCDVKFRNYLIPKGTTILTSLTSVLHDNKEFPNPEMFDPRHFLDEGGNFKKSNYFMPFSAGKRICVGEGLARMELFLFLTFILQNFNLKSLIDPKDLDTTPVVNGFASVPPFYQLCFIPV
Cytochrome P450 2D6, sequence (P10635 whole entry): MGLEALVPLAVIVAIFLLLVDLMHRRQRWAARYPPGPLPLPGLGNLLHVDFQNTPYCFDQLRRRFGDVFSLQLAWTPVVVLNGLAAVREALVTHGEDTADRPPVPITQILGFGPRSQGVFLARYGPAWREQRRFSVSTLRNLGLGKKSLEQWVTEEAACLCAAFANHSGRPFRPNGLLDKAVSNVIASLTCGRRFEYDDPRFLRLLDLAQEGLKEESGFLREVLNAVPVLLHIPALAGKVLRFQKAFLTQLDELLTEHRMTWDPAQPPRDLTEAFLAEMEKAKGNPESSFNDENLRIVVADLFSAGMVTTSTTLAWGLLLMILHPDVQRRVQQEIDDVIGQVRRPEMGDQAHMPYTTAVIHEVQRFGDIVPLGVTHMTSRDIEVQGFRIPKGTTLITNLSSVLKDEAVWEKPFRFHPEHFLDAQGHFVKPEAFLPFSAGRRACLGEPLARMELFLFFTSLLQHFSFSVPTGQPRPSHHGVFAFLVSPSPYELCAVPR

SMILES: CCC(C)(C)C(=O)N(O)Cc1ccccc1
- IC50 [1]: > 50 µM
- Activity [2]: Active
- survival at 3 mg/kg [3]: 100%
- inhibition (INH) [4]: Not Active
- survival at 6 mg/kg [5]: 100%
- Activity [6]: Active
- IC50 [7]: 0.013 µM
- inhibition [8]: Active
- Activity [9]: Active
- IC50 [10]: > 50 µM
- inhibition [11]: inactive
- half-life [12]: 3.1 h
- Activity [13]: Active
- Activity [14]: Active
- Activity [15]: Active
- efflux ratio [16]: 0.87
- Drug uptake [17]: Active
- IC50 [18]: > 50 µM
